# According to ChEMBL document CHEMBL2434947, “Probing structural requirements of positive allosteric modulators of the M4 muscarinic receptor” (J Med Chem, 2013):
# Calls of active or inactive are those of the source. The calls are words filed in the database; no cut-off is given here.
# Key:
# [1] = target: T1, Muscarinic acetylcholine receptor M4 (Homo sapiens) (UniProt P08173); assay: Binding affinity to human muscarinic M4 receptor expressed in CHO Flp-In cells; assay type: cell-based
# T1 sequence (whole entry): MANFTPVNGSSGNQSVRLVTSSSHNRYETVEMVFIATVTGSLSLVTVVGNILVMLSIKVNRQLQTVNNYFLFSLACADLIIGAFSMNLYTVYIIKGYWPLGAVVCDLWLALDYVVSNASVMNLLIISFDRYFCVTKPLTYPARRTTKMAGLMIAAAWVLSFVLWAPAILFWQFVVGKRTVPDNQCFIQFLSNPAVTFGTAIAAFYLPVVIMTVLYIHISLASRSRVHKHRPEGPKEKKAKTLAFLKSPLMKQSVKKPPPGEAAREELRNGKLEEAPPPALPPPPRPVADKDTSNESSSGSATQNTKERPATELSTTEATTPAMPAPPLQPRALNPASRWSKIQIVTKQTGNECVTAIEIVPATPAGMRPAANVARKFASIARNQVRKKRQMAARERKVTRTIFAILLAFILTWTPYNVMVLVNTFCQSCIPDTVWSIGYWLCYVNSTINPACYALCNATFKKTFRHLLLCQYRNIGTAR
# Procedure, shortened: (§1)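 Intact FlpIn-CHO cells stably expressing human M4 mAChR; ERK1/2 phosphorylation read-out. A time course first set the incubation time of peak phosphorylation, and concentration-response curves were run at that time. Modulator was titrated against ACh. pKB (allosteric site affinity), τB and composite cooperativity αβ came from an operational model of allosterism. Mean ± SEM from at least three experiments in duplicate.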
# [2] = target: T1, Muscarinic acetylcholine receptor M4 (Homo sapiens); assay: Positive allosteric modulation of human muscarinic M4 receptor expressed in CHO Flp-In cells assessed as stimulation of acetylcholine-induced ERK1/2 phosphorylation incubated under green light condition by fluorescence assay
# [3] = target: T2, Muscarinic acetylcholine receptor M4 (Homo sapiens, UniProt P08173); assay: Positive allosteric modulation of human muscarinic M4 receptor expressed in CHO Flp-In cells assessed as stimulation of acetylcholine-induced ERK1/2 phosphorylation incubated under green light condition by fluorescence assay; assay type: cell-based; procedure, shortened: as §1
# T2 sequence (P08173 whole entry): T1 sequence (whole entry)
# [4] = target: T1, Muscarinic acetylcholine receptor M4 (Homo sapiens); assay: Positive allosteric modulation of human muscarinic M4 receptor expressed in CHO Flp-In cells assessed as stimulation of acetylcholine-induced ERK1/2 phosphorylation incubated under green light condition by fluorescence assay relative to control; assay type: cell-based
# Procedure, shortened: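 ERK1/2 phosphorylation in intact FlpIn-CHO cells stably expressing human M4 mAChR. Modulator was titrated at a fixed EC20 concentration of ACh to give empirical EC50 and Emax (EM′). The incubation time was taken from prior time-course assays of peak phosphorylation. Mean ± SEM from at least three experiments performed in duplicate.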
# [5] = target: T1, Muscarinic acetylcholine receptor M4 (Homo sapiens); assay: Displacement of [3H]NMS from human muscarinic M4 receptor expressed in CHO Flp-In cells after 4 hrs by scintillation counting analysis; assay type: cell-based
Compound,Emax [4],Kb [1],pKb [1],EC50 ([3]; read-out: EC50),Activity [4],other results
COc1cc(CNC(=O)c2sc3nc(C)cc(C)c3c2N)cc(OC)c1.Cl,inactive,,,,,KB [1]: inactive; Activity [2]: inactive; EC50 [3]: Not Active
COc1cccc(CNC(=O)c2sc3nc(C)cc(C)c3c2N)c1,92%,11400 nM,4.95,560 nM,,
COc1cc(CNC(=O)c2sc3nc(C)cc(C)c3c2N)cc(OC)c1OC.Cl,inactive,,,,,KB [1]: inactive; Activity [2]: inactive; EC50 [3]: Not Active
Cc1cc(C)c2c(N)c(C(=O)NCc3cccc(F)c3)sc2n1,98%,6240 nM,5.21,310 nM,,Activity [5]: inactive
COc1ccc(CNC(=O)c2sc3nc(C)cc(C)c3c2N)c(F)c1,56%,1820 nM,5.74,350 nM,,
Cc1cc(C)c2c(N)c(C(=O)NCc3ccc(F)cc3)sc2n1,98%,2520 nM,5.6,220 nM,,Activity [5]: inactive
Cc1cc(C)c2c(N)c(C(=O)NCc3cccc(F)c3F)sc2n1,91%,1720 nM,5.76,110 nM,,Activity [5]: inactive
Cc1cc(C)c2c(N)c(C(=O)NCc3ccccc3F)sc2n1,92%,1170 nM,5.93,130 nM,,
Cc1cc(C)c2c(N)c(C(=O)NCc3cc(F)ccc3F)sc2n1,85%,1690 nM,5.77,130 nM,,
COc1ccc(CNC(=O)c2sc3nc(C)cc(C)c3c2N)c(F)c1F,89%,1880 nM,5.73,240 nM,,Activity [5]: inactive
COc1ccc(CNC(=O)c2sc3nc(C)cc(C)c3c2N)cc1OC.Cl,inactive,,,,,KB [1]: inactive; Activity [2]: inactive; EC50 [3]: Not Active
COc1ccc(CNC(=O)c2sc3nc(C)cc(C)c3c2N)cc1,85%,,,,,Activity [5]: inactive
COc1ccccc1CNC(=O)c1sc2nc(C)cc(C)c2c1N.Cl,inactive,,,,,KB [1]: inactive; Activity [2]: inactive; EC50 [3]: Not Active
COc1ccc(CNC(=O)c2sc3nc(C)cc(C)c3c2N)cc1F,95%,2580 nM,5.59,100 nM,,Activity [5]: inactive
Cc1cc(C)c2c(N)c(C(=O)NCc3cc(F)cc(F)c3F)sc2n1,85%,1290 nM,5.89,140 nM,,

# Further lines, with some results ahead:
Emax [4],Kb [1],pKb [1],EC50 ([3]; read-out: EC50),Activity [4],Compound,other results
83%,2320 nM,5.63,580 nM,,Cc1cc(C)c2c(N)c(C(=O)NCc3cc(F)c(F)cc3F)sc2n1,
,,,,inactive,COc1ccc(CNC(=O)CSc2nc(C)cc(C)c2C#N)c(F)c1F,
,,,,inactive,Cc1cc(C)c(C#N)c(SCC(=O)NCc2cc(F)c(F)cc2F)n1,
,,,,inactive,COc1ccccc1CNC(=O)CSc1nc(C)cc(C)c1C#N,
,,,,inactive,COc1cc(CNC(=O)CSc2nc(C)cc(C)c2C#N)cc(OC)c1,
,,,,inactive,COc1ccc(CNC(=O)CSc2nc(C)cc(C)c2C#N)cc1,
,,,,inactive,Cc1cc(C)c(C#N)c(SCC(=O)NCc2cc(F)ccc2F)n1,
,,,,inactive,COc1cccc(CNC(=O)CSc2nc(C)cc(C)c2C#N)c1,
inactive,,,,,COc1cc(F)c(CNC(=O)c2sc3nc(C)cc(C)c3c2N)cc1F.Cl,KB [1]: inactive; Activity [2]: inactive; EC50 [3]: Not Active
,,,,inactive,Cc1cc(C)c(C#N)c(SCC(=O)NCc2ccccc2F)n1,
,,,,inactive,Cc1cc(C)c(C#N)c(SCC(=O)NCc2cccc(F)c2)n1,
